Test results as given in ChEMBL document CHEMBL2401668, “Evaluation of thiazole containing biaryl analogs as diacylglycerol acyltransferase 1 (DGAT1) inhibitors” (Eur J Med Chem, 2013).
In brackets after ≈: the same amount, converted by molar mass.

Key:
Mus musculus = experiment: Antihyperlipidemic activity in Swiss mouse assessed as reduction in plasma triglyceride level at 3 mg/kg, po after 1 to 4 hrs by acute fat tolerance test relative to control; format: functional; parameters: scale not given: the % may be the effect or the level left
Procedure, shortened: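 Fasted Swiss mice (4–5 weeks, 25–30 g) were given 3 mg/kg by oral gavage as a suspension in 0.5% CMC with Tween 80, or vehicle (0.5% CMC). An olive oil bolus (10 ml/kg) followed 1 h later. Plasma was taken at 1, 2, 3 and 4 h and triglycerides were measured with a kit. The triglyceride AUC0–4 h was expressed as percent reduction, with the vehicle group taken as 100%.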

[1] = Half life in Swiss mouse at 10 mg/kg, po by ESI-LC/MS/MS method; format: ADME, organism-based; parameters: dose 10 mg/kg, route oral; conditions: in vivo
Procedure, shortened: (§1)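 Oral dose of 10 mg/kg, given as a 1 mg/ml suspension in 0.5% CMC with Tween 80 to weighed Swiss mice (n = 4). Blood was drawn at 0.08–24 h, and plasma was kept on ice, centrifuged at 4 °C and stored at −80 °C. Levels were measured by ESI-LC/MS/MS. Parameters came from non-compartmental analysis: Cmax and Tmax read from the profile, AUC0–t by linear trapezoidal rule, AUCinf extrapolated, and T1/2 = 0.693/λz.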

[2] = Solubility of the compound at pH 7.4; format: physicochemical; conditions: buffer
[3] = AUC (0 to t) in Swiss mouse at 10 mg/kg, po by ESI-LC/MS/MS method; format: ADME, organism-based; parameters: dose 10 mg/kg, route oral; conditions: plasma; procedure, shortened: as §1
[4] = AUC (infinity) in Swiss mouse at 10 mg/kg, po by ESI-LC/MS/MS method; format: ADME, organism-based; parameters: time infinity, dose 10 mg/kg, route oral; conditions: plasma; procedure, shortened: as §1
[5] = Cmax in Swiss mouse at 10 mg/kg, po by ESI-LC/MS/MS method; format: ADME, organism-based; parameters: dose 10 mg/kg, route oral; conditions: in vivo; procedure, shortened: as §1
[6] = Tmax in Swiss mouse at 10 mg/kg, po by ESI-LC/MS/MS method; format: ADME, organism-based; parameters: dose 10 mg/kg, route oral; conditions: in vivo; procedure, shortened: as §1

half-life [1] [min] | solubility [2] [mg/mL] | AUC(0-t) [3] [µg·h/mL] | AUC(0-inf) [4] [µg·h/mL] | Cmax [5] [µM] | Tmax [6] [min] | Compound | Activity (Mus musculus) [%]
37.2 | 0.01 (≈ 21.6 µM) | 5.34 | 5.35 | 5.3 | 15 | CC(C)[C@H](NC(=O)c1ccc(-c2ccc(Nc3nc4ccc(F)cc4s3)cc2)cc1)C(=O)O | 90
29.4 | – | 0.623 | 0.672 | 1.9 | 9.6 | CC(C)[C@H](NC(=O)c1ncc(-c2ccc(NC(=O)Nc3ccccc3Cl)cc2)s1)C(=O)O | 82
49.8 | – | 7.06 | 7.07 | 11.3 | 10.2 | CC(C)[C@H](NC(=O)c1ncc(-c2ccc(NC(=O)c3ccc(C(C)(C)C)cc3)cc2)s1)C(=O)O | 87
